Hits are enriched below; roughly 1.8% of the tested compounds scored in any of these assays.
LMPTP inh: LMPTP (human) inhibition. recombinant LMPTP-A, OMFP fluorogenic substrate, fluorescence intensity. inhibition, % at 20 µM. hit rate 0.22% among 360,000;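 active = compounds that cut the enzyme signal by at least half of the control window in the single-dose screen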;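 also: plate controls were DMSO wells with enzyme plus substrate for no effect and substrate without enzyme for full effect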
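test system = LMPTP-A | amount = 0.625 nM LMPTP-A final | reagent = fluorogenic phosphatase substrate OMFP at 400 µM final | incubation = 50 min at room temperature | benchmarks = no-enzyme low control, uninhibited high control | medium = Bis-Tris pH 6.0, DTT, detergent | signal = fluorescence intensity of OMFP turnover product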
SUMO1 PPI mod: modulators of human SUMO1-mediated protein-protein interactions; SUMO1 binding to a labelled peptide, TR-FRET, 1 h; hit rate 0.33% among 360,000; inhibition, % at 20 µM; P63165; in the data active = inhibition above about 37%
DNMT1 inh: inhibitors of human DNMT1; P26358; DNMT1 molecular beacon, Hinp1I cleavage, fluorescence; inhibition (reported as % activation of signal), % at 10 µM; hit rate 0.83% among 360,000; in the data active = inhibition above about 50%
STEP block: STEP (human) phosphatase inhibition; recombinant STEP, OMFP fluorogenic substrate, fluorescence; AID 588621; hit rate 0.25% among 360,000; P54829; inhibition, % at 20 µM;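 active = inhibition at 20 µM, scaled per plate between control wells, above about 37%, limit read from the data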;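 also: 0% = DMSO with enzyme and substrate and 100% = substrate only without enzyme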
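Test system: STEP tyrosine phosphatase / Reagent: OMFP at 25 µM / Doses: 20 µM, 1% DMSO / Read-out: percent inhibition scaled to no-enzyme and uninhibited-enzyme controls, plate-pattern corrected / Detection: FITC-channel fluorescence of OMFP product / Medium: Bis-Tris buffer pH 6.0, 2.5 mM DTT, 0.005% Tween 20 / Schedule: 20 min at room temperature, dark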
HKDC1 inhibitor: blocks human hexokinase HKDC1 activity; recombinant HKDC1, G6PDH/diaphorase resazurin coupled fluorescence; AID 493160; hit rate 0.16% among 340,000; inhibition, % at 20 µM;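 active = inhibition above about 35% when tested at 20 µM, limit read from the data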;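 also: plate controls were DMSO wells with enzyme for no effect and DMSO wells lacking enzyme for full effect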
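Incubation: 90 min at room temperature in dark / Material: recombinant HKDC1 (HK5) hexokinase enzyme, produced in-house / Quantity: enzyme 5 µg/mL final / Compound: one dose of 20 µM, 1% DMSO / Reagent: glucose and ATP substrates / Buffer or medium: Tris pH 8.0 buffer with MgCl2, Tween-20, BSA, BME / Technique: resorufin fluorescence at 613 nm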
Scp1 inh: blocks human Scp-1 phosphatase activity; Recombinant Scp1, phosphopeptide, malachite green phosphate absorbance; hit rate 0.88% among 340,000; AID 493091; inhibition, % at 20 µM; Q9GZU7;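 active = inhibition above about 50% at 20 µM, limit read from the data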;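 also: plate controls were DMSO wells with enzyme for no effect and wells lacking enzyme for full effect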
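Assay system: SCP-1 catalytic fragment, aa 76-261 | Buffer or medium: Tris acetate buffer pH 5.5 with MgCl2 and Tween-20 | Compound: One concentration, 20 µM, with 1.0% DMSO | Also added: Phospho 17-mer peptide substrate | Signal: Absorbance at 630 nm | Incubation: 45 min enzyme reaction at room temperature | Measure: % inhibition of SCP-1 phosphate liberation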
Scp1 confirm: confirmation of human Scp-1 phosphatase inhibitors. AID 540281. recombinant SCP-1 catalytic domain, phosphate release, malachite green absorbance. inhibition, % at 20 µM. hit rate 61% among 2,500. shares compounds with Scp1 inh;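 also: plate controls were DMSO with enzyme for no effect and buffer wells lacking enzyme for full effect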
MG interference: interferes with malachite green readout, flagging false Scp-1 hits. Colorimetric interference counterscreen, malachite green absorbance 630 nm. shares compounds with Scp1 inh. apparent inhibition (interference), % at 20 µM. 2,500 tested, under 10 active;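 also: compounds added after enzyme reaction finished so only phosphate colour detection is probed; plate controls were DMSO wells with completed Scp-1 reaction for no effect and substrate wells lacking enzyme for full effect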
Scp1 DSF: Scp-1 (human) binding by thermal shift | thermal shift relative to vanadate control, % at 40 µM | hit rate 25% among 1,500 | AID 540329 | Recombinant SCP1, Sypro Orange thermal shift Tm | shares compounds with Scp1 inh;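 active = substances whose mean melting-temperature shift, as a percentage of the reference inhibitor's shift, reaches about 5.3%, limit read from the data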;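 also: 0% = Tm of DMSO wells and 100% = Tm with sodium orthovanadate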
* hit, by the source's call; . = no result given.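 The calls were made as follows, unless noted: active = inhibition of at least 30% at 20 µM; inactive = the rest.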

SMILES	LMPTP inh	SUMO1 PPI mod	DNMT1 inh	STEP block	HKDC1 inhibitor	Scp1 inh	Scp1 confirm	MG interference	others
COc1ccc(C(=O)CSc2nnc(-c3ccco3)n2C)cc1	-1	1	-2	2	-3	0	.	.
CCCn1c(CC)nc([N+](=O)[O-])c1Sc1ncn[nH]1	-1	-11	7	-2	.	.	.	.
C[C@@H]1CN([C@H](C)CO)C(=O)c2cc(NC(=O)c3ccncc3)ccc2O[C@@H]1CN(C)C(=O)Nc1ccccc1	-2	-4	6	-1	-3	94*	61*	-14	Scp1 DSF=-10
CC(=O)Nc1cccc(/C(C)=N/NC(=O)c2ccc(NS(=O)(=O)c3cccs3)cc2)c1	-2	1	3	-1	-15	64*	-18	-12
N#C/C(=C/c1ccc(-c2ccc(C(=O)O)c(Cl)c2)o1)C(=O)NCC1CCCO1 (stereo not drawn)	-2	-4	11	0	0	106*	55*	-13	Scp1 DSF=-12
C[C@H](CO)N1C[C@H](C)[C@@H](CN(C)C(=O)Nc2ccccc2)Oc2ccc(NS(=O)(=O)c3cn(C)cn3)cc2C1=O	-2	5	12	2	-6	71*	0	-10
C=CCn1c(SCc2nc3sc(C(=O)O)c(C)c3c(=O)[nH]2)nnc1-c1ccc(C(C)(C)C)cc1	1	16	11	8	7	69*	55*	-14	Scp1 DSF=1
COc1ccc(NC(=O)Nc2ccc3c(c2)C(=O)N([C@H](C)CO)C[C@H](C)[C@@H](CN(C)C(=O)Nc2ccccc2)O3)cc1	-1	10	4	-4	-5	71*	8	-10
COCCN1C(=O)CN(S(C)(=O)=O)CC1(C)C(=O)NC(C)C (stereo not drawn)	-1	2	.	.	.	.	.	.
Cc1ccccc1-c1cc(=O)c2c(O)cccc2o1	-1	1	-1	2	4	-7	.	.
CCCc1nc2ccccc2n1C(CCSC)C(=O)NC(C)(C)C (stereo not drawn)	0	-4	.	.	.	.	.	.
O=C1CN(C(=O)NCC(=O)N[C@H](C(=O)O)c2ccccc2)c2ccccc2N1	-2	4	3	-1	-2	3	.	.
Cc1ccc(NC(=O)Cn2nnc(C(=O)NCc3cccs3)c2N)cc1F	0	1	8	-1	-4	-7	.	.
O=C(N/N=C/c1ccc(O)c(Br)c1)c1cc2c(ccc3ccccc32)o1	-1	-1	-4	-2	-2	1	.	.
COc1cccc(C(C)NC(=O)Cc2cccs2)c1 (stereo not drawn)	1	6	3	0	1	5	.	.
CO/N=C(\C(=O)N[C@@H]1C(=O)N2C(C(=O)O)=C(COC(N)=O)CS[C@H]12)c1ccco1	-1	21	35	7	7	70*	67*	-10	Scp1 DSF=8.0*
O=C(O)Cc1ccc(-n2cccc2)cc1	4	8	96*	2	3	80*	53*	-17	Scp1 DSF=-6
Cc1ccc(S(=O)(=O)N2CCC(C(=O)NNC(=O)c3ccncc3)CC2)cc1	-2	0	2	-1	-1	1	.	.
Nc1ccccc1C(=O)/C=C/c1ccc2c(c1)OCO2	2	-21	7	0	7	-6	.	.
Cc1ccc(S(=O)(=O)N2CC(O)C[C@H]2C(=O)OCC(=O)Nc2ccc(N3CCCCC3)cc2)cc1C (stereo partly drawn)	-1	1	-2	-2	1	8	.	.
C[C@@H]1CC[C@H](O)/C=C/C(=O)O[C@H](C)CC[C@H](O)/C=C/C(=O)O1	-1	4	9	3	-2	13	.	.
O=C(Nc1ccc(Cl)cc1F)c1cccc2ccccc12	4	-3	1	3	6	-5	.	.
CC1O[C@@H](OC2C(COC3OC(CO)C(O)[C@H](O)C3O)OC(OC3CC[C@]4(C)C(CC[C@@]5(C)[C@@H]4CC=C4[C@@H]6CC(C)(C)CC[C@]6(CO)C(O)C[C@]45C)C3(C)C)C(O)C2O)C(O)C(O)C1O (stereo partly drawn)	8	10	-1	3	-4	55*	25	-9

From PubChem
